From publication PMC10682633 (Heliyon, 2023)

Key:
tyrosinase [1] = settings: tyrosinase inhibition; cited from earlier work
[2] = Antioxidant activity, DPPH assay; settings: for % inhibition at 200 μM: 200 μM compound; for IC50: read-out: IC50(μM) ± RSD
mushroom tyrosinase = assay: Tyrosinase inhibitory assay; type: biochemical; settings: for % inhibition at 50 μM: 50 μM compound, L-DOPA substrate; for IC50: read-out: IC50 (μM) ± RSD, L-DOPA substrate, means ± RSD
tyrosinase [3] = assay: Enzyme kinetic studies; type: biochemical; settings: Lineweaver-Burk plot; L-DOPA 0-1.5 mM; inhibitor 5-80 μM
In short: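 Mushroom tyrosinase with L-DOPA as substrate, tested across several inhibitor concentrations. Reaction rates were plotted as 1/V against 1/[S] (Lineweaver–Burk double-reciprocal plot) to assign the inhibition type. Km was read from this plot.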

O=c1cc(/C=C/c2cc(=O)c(O)co2)occ1O [B, (E)-6,6'-(ethene-1,2-diyl)bis(3-hydroxy-4H-pyran-4-one)]
IC50 (tyrosinase [1]): 3.63 µM

COc1cccc(C(Nc2ccccn2)c2oc(CO)cc(=O)c2O)c1O (stereo not drawn) [Compound 4l, 3-Hydroxy-2-((2-hydroxy-3-methoxyphenyl)(pyridin-2-ylamino)methyl)-6-(hydroxymethyl)-4H-pyran-4-one]
% inhibition at 200 μM [2]: 30.61 ± 5.76% | % inhibition at 50 μM (mushroom tyrosinase): 52.07 ± 5.27% | IC50 (mushroom tyrosinase): 37.1 ± 5.42 µM

Cc1ccc(C(Nc2ccccn2)c2oc(CO)cc(=O)c2O)cc1 (stereo not drawn) [Compound 4k, 3-Hydroxy-6-(hydroxymethyl)-2-((pyridin-2-ylamino)(p-tolyl)methyl)-4H-pyran-4-one]
% inhibition at 200 μM [2]: 26.96 ± 2.54% | % inhibition at 50 μM (mushroom tyrosinase): 22.28 ± 4.52% | IC50 (mushroom tyrosinase): > 50 µM

COc1ccc(C(Nc2ccccn2)c2oc(CO)cc(=O)c2O)cc1[N+](=O)[O-] (stereo not drawn) [Compound 4i, 3-Hydroxy-6-(hydroxymethyl)-2-((4-methoxy-3-nitrophenyl)(pyridin-2-ylamino)methyl)-4H-pyran-4-one]
% inhibition at 200 μM [2]: 64.24 ± 3.39% | IC50 [2]: 121 ± 10.4 µM | % inhibition at 50 μM (mushroom tyrosinase): 56.57 ± 3.84% | IC50 (mushroom tyrosinase): 30.9 ± 4.13 µM

O=c1cc(CO)oc(C(Nc2ccccn2)c2ccccc2Cl)c1O (stereo not drawn) [Compound 4d, 2-((2-Chlorophenyl)(pyridin-2-ylamino)methyl)-3-hydroxy-6-(hydroxymethyl)-4H-pyran-4-one]
% inhibition at 200 μM [2]: 19.49 ± 3.98% | % inhibition at 50 μM (mushroom tyrosinase): 60.35 ± 1.43% | IC50 (mushroom tyrosinase): 22.4 ± 3.34 µM

O=c1cc(CO)oc(C(Nc2ccccn2)c2cccc(Cl)c2)c1O (stereo not drawn) [Compound 4e, 2-((3-Chlorophenyl)(pyridin-2-ylamino)methyl)-3-hydroxy-6-(hydroxymethyl)-4H-pyran-4-one]
% inhibition at 200 μM [2]: 17.21 ± 4.01% | % inhibition at 50 μM (mushroom tyrosinase): 50.57 ± 2.65% | IC50 (mushroom tyrosinase): 44.7 ± 3.59 µM

O=c1cc(CO)oc(C(Nc2ccccn2)c2ccccc2F)c1O (stereo not drawn) [Compound 4b, 2-((2-Fluorophenyl)(pyridin-2-ylamino)methyl)-3-hydroxy-6-(hydroxymethyl)-4H-pyran-4-one]
% inhibition at 200 μM [2]: 14.09 ± 4.10% | % inhibition at 50 μM (mushroom tyrosinase): 59.42 ± 5.71% | IC50 (mushroom tyrosinase): 28.2 ± 3.63 µM

O=c1cc(CO)oc(C(Nc2ccccn2)c2ccccc2Br)c1O (stereo not drawn) [Compound 4f, 2-((2-Bromophenyl)(pyridin-2-ylamino)methyl)-3-hydroxy-6-(hydroxymethyl)-4H-pyran-4-one]
% inhibition at 200 μM [2]: 13.03 ± 2.86% | % inhibition at 50 μM (mushroom tyrosinase): 60.85 ± 4.29% | IC50 (mushroom tyrosinase): 23.4 ± 4.19 µM

O=c1cc(CO)oc(C(Nc2ccccn2)c2ccccc2)c1O (stereo not drawn) [Compound 4a, 3-Hydroxy-6-(hydroxymethyl)-2-(phenyl(pyridin-2-ylamino)methyl)-4H-pyran-4-one]
% inhibition at 200 μM [2]: 20.86 ± 4.41% | % inhibition at 50 μM (mushroom tyrosinase): 29.14 ± 2.86%

O=c1cc(CO)oc(C(Nc2ccccn2)c2cccc(F)c2)c1O (stereo not drawn) [Compound 4c, 2-((3-Fluorophenyl)(pyridin-2-ylamino)methyl)-3-hydroxy-6-(hydroxymethyl)-4H-pyran-4-one]
% inhibition at 200 μM [2]: 18.65 ± 3.05% | % inhibition at 50 μM (mushroom tyrosinase): 28.47 ± 1.59%

O=c1cc(CO)oc(C(Nc2ccccn2)c2cccc([N+](=O)[O-])c2)c1O (stereo not drawn) [Compound 4h, 3-Hydroxy-6-(hydroxymethyl)-2-((3-nitrophenyl)(pyridin-2-ylamino)methyl)-4H-pyran-4-one]
Mode of inhibition (tyrosinase [3]): uncompetitive | % inhibition at 200 μM ([2]; 200 µM): 37.27 ± 5.42% | % inhibition at 50 μM (mushroom tyrosinase): 74.85 ± 4.26% | IC50 (mushroom tyrosinase): 20.4 ± 2.15 µM

O=c1c(O)c(-c2ccc(O)c(O)c2)oc2cc(O)cc(O)c12 [Quercetin, reference compound]
IC50 [2]: 18.6 ± 2.19 µM

O=c1cc(CO)oc(C(Nc2ccccn2)c2cccc(Br)c2)c1O (stereo not drawn) [Compound 4g, 2-((3-Bromophenyl)(pyridin-2-ylamino)methyl)-3-hydroxy-6-(hydroxymethyl)-4H-pyran-4-one]
% inhibition at 200 μM [2]: 18.44 ± 1.54% | % inhibition at 50 μM (mushroom tyrosinase): 33.71 ± 4.88%

O=c1cc(CO)oc(C(Nc2ccccn2)c2ccc(COc3ccccc3)cc2)c1O (stereo not drawn) [Compound 4m, 3-Hydroxy-6-(hydroxymethyl)-2-((4-(phenoxymethyl)phenyl)(pyridin-2-ylamino)methyl)-4H-pyran-4-one]
% inhibition at 200 μM [2]: 23.30 ± 5.17% | % inhibition at 50 μM (mushroom tyrosinase): 35.42 ± 2.43%

Cc1cccc(C(Nc2ccccn2)c2oc(CO)cc(=O)c2O)c1 (stereo not drawn) [Compound 4j, 3-Hydroxy-6-(hydroxymethyl)-2-((pyridin-2-ylamino)(m-tolyl)methyl)-4H-pyran-4-one]
% inhibition at 200 μM [2]: 17.90 ± 6.77% | % inhibition at 50 μM (mushroom tyrosinase; 50 µM): 16.85 ± 3.14% | IC50 (mushroom tyrosinase): > 50 µM
